≈ marks a conversion by molar mass, not a printed value. Values belong to the compound of their own block, whether it stands above or below them.
Legend:
Hexokinase-4 [1] = target: T1, Hexokinase-4 (Homo sapiens, UniProt P35557); assay: Activation of purified human glucokinase isoform 3 (13 to 466 aa) using 5 mM glucose by spectrophotometry in presence of NAD+ and glucose 6-phosphate dehydrogenase in presence of 4% HSA
T1 sequence (P35557 whole entry): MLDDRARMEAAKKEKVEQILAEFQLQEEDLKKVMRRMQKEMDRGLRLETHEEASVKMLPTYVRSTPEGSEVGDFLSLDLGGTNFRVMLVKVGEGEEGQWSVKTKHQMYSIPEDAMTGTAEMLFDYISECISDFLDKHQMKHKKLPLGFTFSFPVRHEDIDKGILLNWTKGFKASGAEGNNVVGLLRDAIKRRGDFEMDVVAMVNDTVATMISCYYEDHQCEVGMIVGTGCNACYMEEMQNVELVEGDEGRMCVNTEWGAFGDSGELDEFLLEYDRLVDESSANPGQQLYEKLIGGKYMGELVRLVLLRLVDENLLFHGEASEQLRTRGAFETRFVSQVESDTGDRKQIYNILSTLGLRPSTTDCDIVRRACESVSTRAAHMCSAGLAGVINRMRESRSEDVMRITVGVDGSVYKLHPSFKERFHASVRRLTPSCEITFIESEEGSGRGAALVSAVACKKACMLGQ

Hexokinase-4 [2] = target: T1, Hexokinase-4; assay: Activation of purified human glucokinase isoform 3 (13 to 466 aa) using 5 mM glucose by spectrophotometry in presence of NAD+ and glucose 6-phosphate dehydrogenase
[3] = AUC (infinity) in fed CD-1 mouse at 10 mg/kg, po as single dose; format: ADME, organism-based; parameters: time infinity, dose 10 mg/kg, route oral; conditions: plasma
Procedure, shortened: (§1)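 Male CD-1 mice, fed, given a single 10 mg/kg oral dose as a suspension in aqueous 1% CMC/0.05% Tween 80 (w/v). Parameters are calculated from arithmetic mean plasma concentrations, n = 3 per time point.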

[4] = Plasma protein binding in human; format: ADME, cell-free; conditions: read-out: PPB (converted)
[5] = Extraction ratio in fed CD-1 mouse at 1 mg/kg, iv as single dose; format: ADME, organism-based; parameters: dose 1 mg/kg, route intravenous; conditions: in vivo, read-out: ERH
Procedure, shortened: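 Male CD-1 mice, fed, given a single 1 mg/kg iv dose in 40% PEG400/20% EtOH/40% saline (v/v). Extraction ratio is calculated from clearance using a mouse hepatic blood flow of 90 mL min−1 kg−1. Plasma concentrations are arithmetic means, n = 3 per time point.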

[6] = Permeability across pig LLC-PK cells; format: ADME, cell-based, Sus scrofa
[7] = Plasma concentration in C57BL/6 mouse at 30 mg/kg, po measured at 2.5 hrs; format: ADME, organism-based; parameters: dose 30 mg/kg, route oral
Procedure, shortened: (§2)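 C57BL/6 mice in the OGTT study, dosed orally at 3, 10 or 30 mg/kg. Plasma concentrations are means at 2.5 h postdose, n = 8 per dose group.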

Mus musculus [8] = assay: Antidiabetic activity in C57BL/6 mouse assessed as reduction in glucose AUC level at 30 mg/kg, po by oral glucose tolerance test relative to control; format: functional; parameters: scale not given: the % may be the effect or the level left
Procedure, shortened: (§3)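 Dose–response oral glucose tolerance test in C57BL/6 mice at 3, 10 and 30 mg/kg po. Glucose AUC reduction is reported with p < 0.05 significance. Glucose min is the lowest glucose at the 2 h time point for any animal, n = 8.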

[9] = Cmax in fed CD-1 mouse at 10 mg/kg, po as single dose; format: ADME, organism-based; parameters: dose 10 mg/kg, route oral; conditions: in vivo; procedure, shortened: as §1
Mus musculus [10] = assay: Antidiabetic activity in C57BL/6 mouse assessed as reduction in glucose AUC level at 3 mg/kg, po by oral glucose tolerance test relative to control; format: functional; parameters: scale not given: the % may be the effect or the level left; procedure, shortened: as §3
[11] = Oral bioavailability in fed CD-1 mouse at 10 mg/kg as single dose; format: ADME, organism-based; conditions: in vivo; procedure, shortened: as §1
[12] = Half life in fed CD-1 mouse at 1 mg/kg, iv as single dose; format: ADME, organism-based; parameters: dose 1 mg/kg, route intravenous; conditions: in vivo
Procedure, shortened: (§4)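 Male CD-1 mice, fed, given a single 1 mg/kg iv dose as a solution in 40% PEG400/20% EtOH/40% saline (v/v). Parameters are calculated from arithmetic mean plasma concentrations, n = 3 per time point.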

Mus musculus [13] = assay: Antidiabetic activity in ob/ob mouse assessed as reduction in glucose excursion at 30 mg/kg, po bid for 14 days by oral glucose tolerance test; format: functional; parameters: scale not given: the % may be the effect or the level left
Procedure, shortened: (§5)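 ob/ob mice dosed orally b.i.d. at 3, 30 and 100 mg/kg for 14 days. On day 14 an OGTT is run, with fasting blood glucose read at −0.5 h and glucose excursion as AUC reduction. Significance is taken at p < 0.05.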

[14] = Solubility of the compound at pH 6.5; format: physicochemical; conditions: buffer
[15] = Extraction ratio in mouse liver microsomes at 1 uM up to 20 mins by LC-MS/MS analysis; format: ADME; conditions: read-out: ERH
[16] = Tmax in fed CD-1 mouse at 10 mg/kg, po as single dose; format: ADME, organism-based; parameters: dose 10 mg/kg, route oral; conditions: in vivo; procedure, shortened: as §1
[17] = Extraction ratio in human liver microsomes at 1 uM up to 20 mins by LC-MS/MS analysis; format: ADME; conditions: read-out: ERH
[18] = AUClast in fed CD-1 mouse at 1 mg/kg, iv as single dose; format: ADME, organism-based; parameters: time 0 - last, dose 1 mg/kg, route intravenous; conditions: plasma; procedure, shortened: as §4
[19] = AUC (infinity) in fed CD-1 mouse at 1 mg/kg, iv as single dose; format: ADME, organism-based; parameters: time infinity, dose 1 mg/kg, route intravenous; conditions: plasma; procedure, shortened: as §4
Mus musculus [20] = assay: Antidiabetic activity in C57BL/6 mouse assessed as minimum glucose level at 30 mg/kg, po measured at 2 hrs by oral glucose tolerance test relative to control; format: functional; procedure, shortened: as §3
[21] = Plasma concentration in C57BL/6 mouse at 3 mg/kg, po measured at 2.5 hrs; format: ADME, organism-based; parameters: dose 3 mg/kg, route oral; procedure, shortened: as §2
[22] = AUClast in fed CD-1 mouse at 10 mg/kg, po as single dose; format: ADME, organism-based; parameters: time 0 - last, dose 10 mg/kg, route oral; conditions: plasma; procedure, shortened: as §1
[23] = Plasma protein binding in mouse; format: ADME; conditions: read-out: PPB (converted)
Mus musculus [24] = assay: Antidiabetic activity in ob/ob mouse assessed as reduction in fasting blood glucose at 3 mg/kg, po bid for 14 days by oral glucose tolerance test (reference value: 187.9 mg/dL); format: functional; conditions: dose 100 mg/kg, in the assay text read “at 100 mg/kg” for “at 3 mg/kg”; procedure, shortened: as §5
[25] = Solubility of the compound at pH 7.4; format: physicochemical; conditions: buffer
[26] = Volume of distribution at steady state in fed CD-1 mouse at 1 mg/kg, iv as single dose; format: ADME, organism-based; parameters: dose 1 mg/kg, route intravenous; conditions: in vivo, read-out: Vdss; procedure, shortened: as §4
[27] = Plasma concentration in C57BL/6 mouse at 10 mg/kg, po measured at 2.5 hrs; format: ADME, organism-based; parameters: dose 10 mg/kg, route oral; procedure, shortened: as §2
[28] = Clearance in fed CD-1 mouse at 1 mg/kg, iv as single dose; format: ADME, organism-based; parameters: dose 1 mg/kg, route intravenous; conditions: in vivo; procedure, shortened: as §4
Mus musculus [29] = assay: Antidiabetic activity in C57BL/6 mouse assessed as reduction in glucose AUC level at 10 mg/kg, po by oral glucose tolerance test relative to control; format: functional; parameters: scale not given: the % may be the effect or the level left; procedure, shortened: as §3
Mus musculus [30] = assay: Antidiabetic activity in ob/ob mouse assessed as reduction in glucose excursion at 100 mg/kg, po bid for 14 days by oral glucose tolerance test; format: functional; parameters: scale not given: the % may be the effect or the level left; procedure, shortened: as §5
[31] = Fraction unbound in human plasma; format: ADME, cell-free
Mus musculus [32] = assay: Antidiabetic activity in ob/ob mouse assessed as reduction in glucose excursion at 3 mg/kg, po bid for 14 days by oral glucose tolerance test; format: functional; parameters: scale not given: the % may be the effect or the level left; procedure, shortened: as §5
[33] = Solubility of the compound at pH 1.2; format: physicochemical; conditions: buffer

Structure (SMILES): CNC(=O)Nc1ncc(SCCCOC)cc1Oc1cccnc1C
AUC(0-inf) [3]: 5240 ng·h/mL | fraction unbound [4]: 0.38 | hepatic extraction ratio [5]: 0.239 | permeability [6]: permeable | concentration at 2.5 h [7]: 633 ng/mL | Activity (Mus musculus [8]): 30.8% | Cmax [9]: 2320 ng/mL | Activity (Mus musculus [10]): 8% | bioavailability [11]: 67.8% | half-life [12]: 2.67 h | EC50 (Hexokinase-4 [1]; read-out: EC50): 311 nM | Activity (Mus musculus [13]): 33.3% | solubility [14]: 45 µg/mL (≈ 124 µM) | hepatic extraction ratio at 20 min, 1 µM [15]: 0.34 | Tmax [16]: 0.5 h | hepatic extraction ratio at 20 min, 1 µM [17]: 0.32 | AUC(0-t) [18]: 762 ng·h/mL | AUC(0-inf) [19]: 773 ng·h/mL | Activity (Mus musculus [20]): 73 mg/dL | concentration at 2.5 h [21]: 46 ng/mL | AUC(0-t) [22]: 5030 ng·h/mL | fraction unbound [23]: 0.26 | Activity (Mus musculus [24]): 125.9 mg/dL | solubility [25]: 282 µg/mL (≈ 778 µM) | Vd [26]: 1.98 L/kg | EC50 (Hexokinase-4 [2]): 182 nM | concentration at 2.5 h [27]: 178 ng/mL | clearance [28]: 21.5 mL/min/kg | Activity (Mus musculus [29]): 28.6% | Activity (Mus musculus [30]): 30.8% | fraction unbound [31]: 0.4 | Activity (Mus musculus [32]): 18.4% | solubility [33]: > 1000 µg/mL

Structure (SMILES): CCc1ncccc1Oc1cc(Sc2ccccn2)cnc1NC(=O)NCc1cccc(O)c1
EC50 (Hexokinase-4 [1]; read-out: EC50): 2830 nM | EC50 (Hexokinase-4 [2]): 276 nM

Structure (SMILES): CNC(=O)Nc1ncc(SC2CCN(C(C)=O)CC2)cc1Oc1cccnc1C
EC50 (Hexokinase-4 [1]; read-out: EC50): 196 nM | hepatic extraction ratio at 20 min, 1 µM [15]: 0.33 | hepatic extraction ratio at 20 min, 1 µM [17]: 0.44 | EC50 (Hexokinase-4 [2]): 111 nM

Structure (SMILES): CNC(=O)Nc1ncc(SC2CCN(S(C)(=O)=O)CC2)cc1Oc1cccnc1C
EC50 (Hexokinase-4 [1]; read-out: EC50): 248 nM | hepatic extraction ratio at 20 min, 1 µM [15]: 0.32 | hepatic extraction ratio at 20 min, 1 µM [17]: 0.5 | EC50 (Hexokinase-4 [2]): 195 nM

Structure (SMILES): CNC(=O)Nc1ncc(SCc2ccccc2)cc1Oc1cccnc1C
EC50 (Hexokinase-4 [1]; read-out: EC50): 1170 nM | hepatic extraction ratio at 20 min, 1 µM [15]: 0.93 | hepatic extraction ratio at 20 min, 1 µM [17]: 0.93 | EC50 (Hexokinase-4 [2]): 172 nM

Structure (SMILES): CNC(=O)Nc1ncc(Sc2ccccn2)cc1Oc1c(C)n[nH]c1C
EC50 (Hexokinase-4 [1]; read-out: EC50): 345 nM | EC50 (Hexokinase-4 [2]): 2240 nM

Structure (SMILES): CNC(=O)Nc1ncc(SCc2ccccn2)cc1Oc1cccnc1C
EC50 (Hexokinase-4 [1]; read-out: EC50): 9300 nM | EC50 (Hexokinase-4 [2]): 3090 nM

Structure (SMILES): CCc1ncccc1Oc1cc(Sc2ccccn2)cnc1NC(=O)NCc1ccccc1O
EC50 (Hexokinase-4 [1]; read-out: EC50): 5850 nM | EC50 (Hexokinase-4 [2]): 393 nM

The next lines start with the values.

EC50 (Hexokinase-4 [1]; read-out: EC50): 1970 nM | EC50 (Hexokinase-4 [2]): 758 nM
Structure (SMILES): CCc1ncccc1Oc1cc(Sc2ccccn2)cnc1NC(=O)NCc1cccnc1

EC50 (Hexokinase-4 [1]; read-out: EC50): 4480 nM | EC50 (Hexokinase-4 [2]): 1730 nM
Structure (SMILES): CCc1ncccc1Oc1cc(Sc2ccccn2)cnc1NC(N)=O

EC50 (Hexokinase-4 [1]): Not Active | EC50 (Hexokinase-4 [2]): > 50000 nM
Structure (SMILES): CCc1ncccc1Oc1cc(Sc2ccccn2)cnc1NC(C)=O

EC50 (Hexokinase-4 [1]; read-out: EC50): 547 nM | EC50 (Hexokinase-4 [2]): 203 nM
Structure (SMILES): CCNC(=O)Nc1ncc(Sc2ccccn2)cc1Oc1cccnc1CC

EC50 (Hexokinase-4 [1]; read-out: EC50): 41400 nM | EC50 (Hexokinase-4 [2]): 13200 nM
Structure (SMILES): CCc1ncccc1Oc1cc(Sc2ccccn2)cnc1NC=O

— ChEMBL document CHEMBL3352420, “Discovery of 2-pyridylureas as glucokinase activators” (J Med Chem, 2014)
